{"data": "Measured values pooled from the literature", "target": "Mitogen-activated protein kinase kinase kinase 7 (MAP3K7, Homo sapiens, UniProt O43318)", "One construct used (O43318 1-606)": "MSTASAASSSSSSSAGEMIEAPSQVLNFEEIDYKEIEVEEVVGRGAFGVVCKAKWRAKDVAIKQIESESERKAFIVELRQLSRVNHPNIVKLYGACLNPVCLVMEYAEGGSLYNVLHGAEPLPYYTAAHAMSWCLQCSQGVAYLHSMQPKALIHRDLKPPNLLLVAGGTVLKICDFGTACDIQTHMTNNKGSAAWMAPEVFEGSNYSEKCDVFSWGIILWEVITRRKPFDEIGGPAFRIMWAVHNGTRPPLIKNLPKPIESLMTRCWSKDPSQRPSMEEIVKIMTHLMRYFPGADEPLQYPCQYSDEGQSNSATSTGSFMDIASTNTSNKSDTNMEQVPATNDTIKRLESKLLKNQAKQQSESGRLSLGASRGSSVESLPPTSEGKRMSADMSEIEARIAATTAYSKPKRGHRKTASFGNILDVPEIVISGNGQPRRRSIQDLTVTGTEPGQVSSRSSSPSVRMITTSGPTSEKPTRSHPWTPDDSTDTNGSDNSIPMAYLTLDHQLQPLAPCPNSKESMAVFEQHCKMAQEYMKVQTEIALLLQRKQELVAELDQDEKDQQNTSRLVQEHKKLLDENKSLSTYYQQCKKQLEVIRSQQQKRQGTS", "note": "Compare with care: the assays were run in different laboratories."}
{"SMILES": "c1cnn2ncc(-c3ccnc(N4CCC45COC5)n3)c2c1", "read-out": "binding", "tested at": "1 µM", "remaining binding": "51%"}
{"SMILES": "COc1ncc2cc3ccccc3nc2c1C#N", "read-out": "cell-free assay", "technique": "competition with immobilised ligand", "tested at": "5 µM", "remaining binding": "92%"}
{"SMILES": "CC1=C(C#N)[C@@H](c2ccc3[nH]nc(C)c3c2)C(C#N)=C(c2ccc(Cl)cc2)N1", "read-out": "cell-free assay", "technique": "competition with immobilised ligand", "tested at": "1 µM", "remaining binding": "100%"}
{"SMILES": "c1cncc(-c2cccc(Nc3nccc(NC4CCCCC4)n3)c2)c1", "read-out": "binding", "technique": "competition with immobilised ligand", "tested at": "10 µM", "remaining binding": "19%"}
{"SMILES": "COc1ccnn2ncc(-c3ccnc(N(C)C)n3)c12", "read-out": "binding", "tested at": "1 µM", "remaining binding": "75%"}
{"SMILES": "O=C(Nc1c[nH]nc1C(=O)NC1CCNCC1)c1cc(F)cc(F)c1", "read-out": "binding", "technique": "competition with immobilised ligand", "tested at": "1 µM", "remaining binding": "83%"}
{"SMILES": "Cc1cnc(Nc2ccc(C(=O)N3CCC(N4CCCC4)CC3)cc2)nc1-c1cc2ccccc2s1", "read-out": "binding", "technique": "competition with immobilised ligand", "tested at": "1 µM", "remaining binding": "7.3%"}
{"SMILES": "Cn1nc(C(=O)NCc2ccc(C(=O)O)cc2)cc1-c1ccc2[nH]ccc2c1", "read-out": "cell-free assay", "technique": "competition with immobilised ligand", "tested at": "0.1 µM", "remaining binding": "95%"}
{"SMILES": "COc1cnc(Nc2cccc(S(N)(=O)=O)c2)nc1N1CCN(c2ccccc2)C(=O)C1", "read-out": "binding", "technique": "competition with immobilised ligand", "tested at": "1 µM", "remaining binding": "74%"}
{"SMILES": "F[C@@H]1CCN(c2nccc(-c3cnn4ncccc34)n2)C1", "read-out": "binding", "tested at": "1 µM", "remaining binding": "100%"}
{"SMILES": "O=C(NCc1ncc(C(F)(F)F)cc1Cl)c1ccc2c(c1)C1(CCS(=O)(=O)CC1)[C@H](C1CC1)N2S(=O)(=O)c1ccc(F)cc1", "read-out": "cell-free assay", "technique": "competition with immobilised ligand", "tested at": "1 µM", "remaining binding": "80%"}
{"SMILES": "C[C@H]1CCN(c2nccc(-c3cnn4ncccc34)n2)C1", "read-out": "binding", "tested at": "1 µM", "remaining binding": "71%"}
{"SMILES": "Cc1cc(NC(=O)c2cccc(S(F)(F)(F)(F)F)c2)cc(-n2ccn3nc(-c4cccnc4)cc23)c1", "read-out": "cell-free assay", "technique": "competition with immobilised ligand", "tested at": "1 µM", "remaining binding": "100%"}
{"SMILES": "CCN1CCN(Cc2ccc(C(=O)Nc3ccc(C)c(Oc4ccc5c(c4)CC(=O)N5)c3)cc2C(F)(F)F)CC1", "read-out": "binding", "technique": "competition with immobilised ligand", "tested at": "1 µM", "remaining binding": "7.6%"}
{"SMILES": "O=C(c1ccc(Nc2ncc(Cl)c(-c3cc4ccccc4s3)n2)cc1)N1CCC(N2CCCC2)CC1", "read-out": "binding", "technique": "competition with immobilised ligand", "tested at": "1 µM", "remaining binding": "3.6%"}
{"SMILES": "CC1CCCN1c1nccc(-c2cnn3ncccc23)n1 (stereo not shown)", "read-out": "binding", "tested at": "1 µM", "remaining binding": "100%"}
{"SMILES": "NS(=O)(=O)c1cc(NC(=O)C2(c3ccccc3Cl)CC2)ccc1Oc1cccc(Cl)c1", "read-out": "cell-free assay", "technique": "competition with immobilised ligand", "tested at": "1 µM", "remaining binding": "98%"}
{"SMILES": "O=C(c1ccc(Nc2nccc(-c3cc4ccccc4s3)n2)cc1)N1CCC(N2CCCC2)CC1", "read-out": "binding", "technique": "competition with immobilised ligand", "tested at": "1 µM", "remaining binding": "7.2%"}
{"SMILES": "CN(c1nccc(-c2cnn3ncccc23)n1)C1CC1", "read-out": "binding", "tested at": "1 µM", "remaining binding": "82%"}
{"SMILES": "O=C(NS(=O)(=O)c1ccc(NCC2CCOCC2)c([N+](=O)[O-])c1)c1ccc(N2CCN(Cc3ccc(C(F)(F)F)cc3-c3ccc(Cl)cc3)CC2)cc1Oc1cnc2[nH]ccc2c1", "read-out": "cell-free assay", "technique": "competition with immobilised ligand", "tested at": "1 µM", "remaining binding": "100%"}
{"SMILES": "CN(CCCC(F)(F)F)c1nccc(-c2cnn3ncccc23)n1", "read-out": "binding", "tested at": "1 µM", "remaining binding": "85%"}
{"SMILES": "CC(C)(O)c1cncc(-c2nc3ccc(F)cc3n2C2CC2)c1", "read-out": "cell-free assay", "technique": "competition with immobilised ligand", "tested at": "1 µM", "remaining binding": "100%"}
